The values below come from ChEMBL document CHEMBL3758101, “Synthesis and biological evaluation of fluorinated 1,5-diarylpyrrole-3-alkoxyethyl ether derivatives as selective COX-2 inhibitors endowed with anti-inflammatory activity” (Eur J Med Chem, 2016).

pIC50: −log10 of the molar value. The source made the active and inactive calls. The calls are words filed in the database; no cut-off is given here.

The subject of data set [1] is HaCaT. The data set is described as follows: Cytotoxicity against human HaCaT cells at 1 to 50 uM after 24 hrs by LDH release assay. The format is cell-based. Summed up:
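HaCaT cells were grown in high-glucose DMEM with 10% FBS to 80% confluency. They were exposed 24 h to compound at 1–50 µM (final DMSO ≤0.1%). LDH release was expressed as a percentage of Triton X-100 lysis (100%); mean of three experiments.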
On the technique in general: LDH in the medium is a marker of cell lysis.

Data set [2] relates to HaCaT. The data set is described as follows: Antiproliferative activity against human HaCaT cells after 24 hrs by BrdU incorporation assay. It counts as functional, cell-based. Summed up: (§1)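 HaCaT human keratinocytes were grown in high-glucose DMEM with 10% FBS and 2 mM L-glutamine at 37 °C and 5% CO2 to 80% confluency. Cells were treated 24 h with compound at 1, 10 or 50 µM (final DMSO ≤0.1%). Proliferation was read by BrdU incorporation as % of DMSO control; three experiments.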
For orientation: Uptake of a labelled nucleoside into DNA is a usual measure of proliferation.

The test system of data set [3] is HaCaT. The data set is described as follows: Antiproliferative activity against human HaCaT cells at 10 uM after 24 hrs by BrdU incorporation assay. The format is functional, cell-based. Summed up:
as §1

Data set [4] relates to HaCaT. The experiment in a line: Antiproliferative activity against human HaCaT cells at 50 uM after 24 hrs by BrdU incorporation assay. The format is functional, cell-based. In short, it runs like this:
as §1

Data set [5] relates to HaCaT. The data set is described as follows: Antiproliferative activity against human HaCaT cells at 1 uM after 24 hrs by BrdU incorporation assay. It counts as functional, cell-based. Summed up: as §1
Data set [6] concerns the target T1, Prostaglandin G/H synthase 1 (Mus musculus, UniProt P22437).
T1 sequence (P22437 whole entry): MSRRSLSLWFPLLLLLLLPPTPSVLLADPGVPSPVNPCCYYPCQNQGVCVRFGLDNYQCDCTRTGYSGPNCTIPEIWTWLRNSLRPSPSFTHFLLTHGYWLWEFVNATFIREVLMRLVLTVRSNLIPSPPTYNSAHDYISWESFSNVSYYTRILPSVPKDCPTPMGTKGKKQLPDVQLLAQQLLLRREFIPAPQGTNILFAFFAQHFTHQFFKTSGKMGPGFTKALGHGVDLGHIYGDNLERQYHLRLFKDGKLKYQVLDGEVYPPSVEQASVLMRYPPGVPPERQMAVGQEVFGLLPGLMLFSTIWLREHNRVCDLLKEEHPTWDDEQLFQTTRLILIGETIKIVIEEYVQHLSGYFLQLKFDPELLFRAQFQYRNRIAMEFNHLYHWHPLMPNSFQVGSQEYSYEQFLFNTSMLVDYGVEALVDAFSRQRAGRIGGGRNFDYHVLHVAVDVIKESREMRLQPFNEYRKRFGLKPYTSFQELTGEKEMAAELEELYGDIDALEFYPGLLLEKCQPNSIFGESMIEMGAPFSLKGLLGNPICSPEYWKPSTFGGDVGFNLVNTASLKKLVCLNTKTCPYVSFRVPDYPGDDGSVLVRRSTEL
The data set is described as follows: Inhibition of COX-1 in mouse J774 cells assessed as reduction in PGE2 level using arachidonic acid as substrate preincubated for 15 mins followed by incubation with arachidonic acid for 30 mins by radio immunoassay. The format is cell-based. Summed up:
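Murine J774 macrophages (2.5 × 10^5 cells/mL) were adhered 2 h at 37 °C and given fresh medium. Cells were pretreated with compound at 100 µM for 15 min, then incubated 30 min at 37 °C with 15 µM arachidonic acid. Supernatant PGE2 was measured by RIA as % inhibition versus control; triplicate wells, three experiments, IC50 from a sigmoidal variable-slope fit.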

Data set [7] deals with T2, Prostaglandin G/H synthase 2 (Mus musculus, UniProt Q05769).
T2 sequence (Q05769 whole entry): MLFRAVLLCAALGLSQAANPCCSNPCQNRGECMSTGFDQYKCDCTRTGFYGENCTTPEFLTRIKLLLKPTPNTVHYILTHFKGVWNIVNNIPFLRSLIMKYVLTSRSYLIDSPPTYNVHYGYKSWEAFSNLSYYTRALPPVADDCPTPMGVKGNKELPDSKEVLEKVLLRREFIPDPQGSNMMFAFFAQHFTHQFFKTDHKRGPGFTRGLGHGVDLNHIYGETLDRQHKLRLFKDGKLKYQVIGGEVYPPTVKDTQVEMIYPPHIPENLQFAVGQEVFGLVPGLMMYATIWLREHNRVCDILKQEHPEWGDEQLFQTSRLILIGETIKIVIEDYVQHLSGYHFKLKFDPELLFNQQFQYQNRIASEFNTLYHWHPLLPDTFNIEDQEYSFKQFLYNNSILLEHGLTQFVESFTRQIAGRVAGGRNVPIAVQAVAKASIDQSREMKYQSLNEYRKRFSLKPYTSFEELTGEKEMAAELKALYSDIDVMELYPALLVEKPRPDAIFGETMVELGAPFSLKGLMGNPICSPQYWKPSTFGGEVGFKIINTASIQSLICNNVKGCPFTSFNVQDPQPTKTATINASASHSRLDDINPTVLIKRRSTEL
The data set is described as follows: Inhibition of COX-2 in mouse J774 cells assessed as reduction in LPS-induced PGE2 level incubated for 24 hrs by radio immunoassay. The format is cell-based. In short, it runs like this:
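Murine J774 macrophages were stimulated for 24 h with E. coli LPS (10 µg/mL) to induce COX-2, with or without compound (0.001–10 µM). Supernatant PGE2 was measured by RIA as % inhibition of production versus control; triplicate wells, mean of three experiments, IC50 from a sigmoidal variable-slope fit.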

For a further data set, the species on record is Mus musculus. The data set is described as follows: Selectivity ratio of IC50 for mouse COX-1 to IC50 for mouse COX-2. Summed up: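 In J774 cells, the ratio was taken as COX-1 IC50 over COX-2 IC50. COX-1 activity: 15 min compound pretreatment, then 30 min with 15 µM arachidonic acid. COX-2 activity: 24 h LPS (10 µg/mL) induction with compound. PGE2 was measured by RIA in both; IC50 values came from sigmoidal fits of three experiments.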

For orientation: pIC50 means −log10 of the IC50, conventionally taken in molar units.

For the compound `CCCOCCc1cc(-c2ccc(S(C)(=O)=O)cc2)n(-c2cccc(F)c2)c1C`, the Activity result in the data set with HaCaT [1] was “Non-toxic”. The result with HaCaT [2], in the data set on HaCaT [3], in the data set on HaCaT [4] and in the data set with HaCaT [5] was inactive. The pIC50 was under 4.00 in data set [6] and 7.89 in data set [7]. Moreover, in the data set listed under Mus musculus, the Ratio IC50 was over 7690.
For `Cc1c(CCOCCCF)cc(-c2ccc(S(C)(=O)=O)cc2)n1-c1cccc(F)c1`, the Activity entry in the data set on HaCaT [1] is “Non-toxic”. Moreover, the result with HaCaT [2], in the data set on HaCaT [3], in the data set on HaCaT [4] and in the data set with HaCaT [5] was inactive. Further, the results for the pIC50 in data set [6] and in data set [7] were under 4.00 and 6.87, respectively. Also, the Ratio IC50 in the data set filed under Mus musculus was over 2860.
As for `Cc1c(CCOCCCF)cc(-c2ccc(S(C)(=O)=O)cc2)n1-c1ccc(F)c(F)c1`, the Activity result in the data set on HaCaT [1] is “Non-toxic”; in the data set on HaCaT [2] it was “Dose-dependent effect”. Besides, the outcome in the data set on HaCaT [3] and in the data set on HaCaT [4] was Active. Further, the outcome in the data set with HaCaT [5] was inactive. Also, the negative-log IC50 (pIC50) in data set [6] is under 4.00; in data set [7] it was 7.72. The Ratio IC50 in the data set filed under Mus musculus is over 5260.
Consider `Cc1c(CCOCCF)cc(-c2ccc(S(C)(=O)=O)cc2)n1-c1ccc(F)cc1`, for which the figures for the Activity result in the data set on HaCaT [1] and in the data set on HaCaT [2] were “Non-toxic” and “Dose-dependent effect”, respectively. In addition, the result in the data set on HaCaT [3] and with HaCaT [4] was Active. Moreover, in the data set with HaCaT [5], the outcome was inactive. In addition, the negative logarithm of the IC50 (pIC50) was under 4.00 in data set [6] and 7.89 in data set [7]. Further, the Ratio IC50 in the data set listed under Mus musculus is over 7690.
As for `Cc1c(CCOCCF)cc(-c2ccc(S(C)(=O)=O)cc2)n1-c1ccc(F)c(F)c1`, the Activity result with HaCaT [1] is “Non-toxic”; in the data set on HaCaT [2], “Dose-dependent effect”. The result in the data set on HaCaT [3] and with HaCaT [4] was Active. The result with HaCaT [5] was inactive. In addition, the figures for the pIC50 in data set [6] and in data set [7] were under 4.00 and 7.54, respectively. Besides, the Ratio IC50 in the data set listed under Mus musculus is over 3450.
For the compound `Cc1c(CCOCCF)cc(-c2ccc(S(C)(=O)=O)cc2)n1-c1cccc(F)c1`, the Activity entry is “Non-toxic” in the data set with HaCaT [1] and “Dose-dependent effect” in the data set with HaCaT [2]. Besides, the result in the data set with HaCaT [3] and in the data set with HaCaT [4] was Active. For the same compound, in the data set on HaCaT [5], the result was inactive. Moreover, the pIC50 in data set [6] was under 4.00; in data set [7], 6.85. In addition, the Ratio IC50 in the data set filed under Mus musculus was over 714.
With `CCCOCCc1cc(-c2ccc(S(C)(=O)=O)cc2)n(-c2ccc(F)c(F)c2)c1C`, the Activity result in the data set on HaCaT [1] is “Non-toxic”; in the data set on HaCaT [2] it was “Dose-dependent effect”. In addition, the result in the data set with HaCaT [3] and with HaCaT [4] was Active. In the data set with HaCaT [5], the outcome was inactive. The results for the pIC50 in data set [6] and in data set [7] were under 4.00 and 7.74, respectively. The Ratio IC50 in the data set filed under Mus musculus is over 5560.
